Compound activity: PubChem, Johns Hopkins Ion Channel Center
MrgX1 antag – antagonists of human MrgX1 receptor, primary screen, HEK293 cells, Fluo-4 calcium flux. Mas-related G-protein coupled receptor member X1 (Homo sapiens), Q96LB2. B-score at 10 µM. BAM8-22 antagonism; stronger effect = lower value. hit rate 1.3% among 310,000. AID 588676, 2011;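 active = calcium-response B-score plate-corrected more than 3 library SD below zero, starting fluorescence within 5 deviations, no agonist response on first addition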;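 note: peak minus trough fluorescence over baseline after final BAM8-22 challenge near maximal dose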
Target sequence (Q96LB2 whole entry, looked up): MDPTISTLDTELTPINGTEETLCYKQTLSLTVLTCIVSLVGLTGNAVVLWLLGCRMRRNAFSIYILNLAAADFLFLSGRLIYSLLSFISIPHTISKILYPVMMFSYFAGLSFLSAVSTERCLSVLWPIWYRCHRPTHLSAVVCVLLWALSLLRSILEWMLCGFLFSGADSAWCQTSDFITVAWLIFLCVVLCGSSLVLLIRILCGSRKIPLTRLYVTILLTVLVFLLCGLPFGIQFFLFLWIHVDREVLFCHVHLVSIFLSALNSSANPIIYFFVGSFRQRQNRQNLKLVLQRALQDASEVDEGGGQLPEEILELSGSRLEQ
RGS4 inh – RGS4 inhibitors, primary screen, cell-based, HEK293 M3R inducible RGS4, calcium flux. Fluo-4 calcium flux; stronger effect = higher value; triggered by carbachol at its EC20. Regulator of G-protein signaling 4 (Homo sapiens), P49798. B-score at 10 µM. hit rate 0.45% among 310,000;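 active = B-score, a plate-corrected calcium signal, over three deviations above library mean, with baseline fluorescence within five deviations of library mean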;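 note: RGS4 expression induced by doxycycline in cells with stable M3 receptor; B-score is computed from the integrated fluorescence ratio over baseline after carbachol; higher B-score means a larger calcium signal and so more RGS4 inhibition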
RGS4 pot – RGS4 potentiators or activators, primary screen, cell-based, HEK293 M3R inducible RGS4, calcium flux. carbachol calcium flux Fluo4; stronger effect = lower value. B-score at 10 µM. hit rate 0.92% among 310,000. AID 463111, 2010;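 active = B-score of the integrated calcium signal more than 4 SD below the library mean, with starting fluorescence not abnormally high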;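 note: negative B-score means reduced calcium response which marks RGS4 activation or potentiation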
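Material: M3R-expressing HEK293 line, RGS4 induced by doxycycline | Schedule: Overnight RGS4 induction, 30 min dye load 37 °C, 20 min compound RT | Measured by: Fluo4 fluorescence kinetic imaging of calcium | Read-out: Integrated calcium ratio converted to B score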
MrgX1 PAM – positive allosteric modulators of MrgX1, primary screen, HEK293 cells, Fluo-4 calcium flux; FDSS; stronger effect = higher value; B-score at 10 µM; hit rate 0.63% among 310,000;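 active = plate-corrected calcium response at least 3 library SD above typical, normal starting fluorescence, not activating the receptor alone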;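 note: compound read alongside a low EC10 to EC30 dose of BAM8-22 agonist; peak minus trough fluorescence over baseline measured at the second addition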
MrgX1 agonist – agonists of human MrgX1 receptor, primary screen, HEK293 cells, Fluo-4 calcium flux | B-score at 10 µM | Fluo-4 calcium fluorescence, agonist mode; stronger effect = higher value | hit rate 0.44% among 310,000 | Mas-related G-protein coupled receptor member X1 (Homo sapiens), Q96LB2;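 active = calcium response B-score plate-corrected fluorescence ratio at least 3 library SD, with starting fluorescence B-score inside 5 SD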
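System – MrgX1-expressing HEK293 cells · Incubation – cells plated overnight, dye loaded 0.5 h 37 °C, 0.5 h room temperature · Technique – kinetic Fluo-4 NW fluorescence of intracellular calcium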
Active calls of the source: *; i = inactive; . = not tested or not shown. Shown are actives, neighbours in structure and some others; about 3.5% of the full set was active somewhere.

SMILES	MrgX1 antag	RGS4 inh	RGS4 pot	MrgX1 PAM	MrgX1 agonist
Fc1ccc(N=c2ssnc2Cl)c(F)c1	i	i	i	i	35*
CCOc1ccccc1Nc1ncccc1C(=O)O	i	i	i	i	i
COc1ccccc1C(=O)COC(=O)c1c(-c2ccccc2)noc1C	i	i	i	i	i
COc1ccc(C2N(c3ccc4c(c3)OCCO4)C(=O)C2(F)F)cc1OC (stereo not drawn)	i	i	i	i	i
CSc1ccc(CN2C(=O)NC3(CCCCC3)C2=O)cc1	i	i	i	i	i
CCc1nnc(NC(=O)CCC(=O)NC2CCCc3ccccc32)s1 (stereo not drawn)	i	i	i	i	i
CN1CCN(C2=Nc3cc(Cl)ccc3Nc3ccccc32)CC1	i	i	-7.5*	i	i
O=C(O)C(F)=C1c2ccccc2-c2ccccc21	i	i	i	i	i
COc1ccc(-n2ncc3c2CC(C)(C)CC3NC(=O)c2cn[nH]c2)cc1 (stereo not drawn)	i	i	i	i	i
CC(C)Nc1ccc(Nc2ccnc3cc4ccccc4cc23)cc1	i	i	-9.9*	i	i
Cc1ccc(N(CC2CO2)S(=O)(=O)c2ccc(C)cc2)cc1 (stereo not drawn)	i	i	i	i	i
Cc1ccc(S(=O)(=O)/N=C2/NC(=O)/C(=C/c3cccnc3)S2)cc1	i	i	i	i	31*
COc1ccccc1NS(=O)(=O)c1cccc(C(=O)N/N=C/c2ccc(C)o2)c1	i	i	i	18*	i
O=C(NCc1ccco1)C1CCCN(S(=O)(=O)c2ccc(Br)cc2)C1 (stereo not drawn)	i	i	i	i	i
CC(=O)c1ccc(NC(=S)N(CCCN(C)C)Cc2ccccc2)cc1	i	i	i	i	i
CCOc1cc(C(=O)N2CCCN(C)CC2)cc(OCC)c1OCC	i	i	i	i	i
O=C(Nc1ccc2c(c1)OCO2)C1CCN(C(=O)c2ccc([N+](=O)[O-])cc2)CC1	i	i	i	i	i
Oc1c(Cl)cc(Cl)cc1Sc1cc(Cl)cc(Cl)c1O	i	i	i	i	30*
C[N+]1(CC(=O)OC2CCCCCCCCCCC2)CCCC1	i	i	-7.2*	i	i
C=CCN=c1scc(-c2ccccc2)n1/N=C/c1ccccn1	i	i	i	14*	i
O=C(NCCCN1CCOCC1)c1cc(-c2ccc(Cl)s2)nc2ccccc12	-7.4*	i	i	i	i
C=C1CCN([C@H](C(=O)OCc2ccc(C)cc2)C(C)C)S(=O)(=O)c2ccccc21	i	.	.	i	i
CCc1sc(N(C(=O)Cc2ccccc2)c2ccccc2)nc1-c1ccccc1	i	i	i	i	i
COc1ccccc1NC(=O)/C(=C\c1cccnc1)NC(=O)c1ccc(C)cc1	i	i	i	i	i
COc1ccc2ccccc2c1/C=N/NC(=O)c1nnn(-c2nonc2N)c1C(C)C	i	i	-7.1*	i	i
SMILES	MrgX1 antag	RGS4 inh	RGS4 pot	MrgX1 PAM	MrgX1 agonist
CCOC(=O)C1=C(C)NC2=C(C(=O)CCC2)C1c1ccc(N(C)C)cc1 (stereo not drawn)	i	i	i	i	i
CCC1CCCCN1S(=O)(=O)c1ccc(C(=O)Nc2nnc(-c3cccs3)o2)cc1 (stereo not drawn)	i	.	.	i	65*
N#CCCN(Cc1ccccc1)C(=O)Nc1ccccc1	i	i	i	i	i
O=[N+]([O-])c1ccc(-c2ccc(/C=N/Nc3nc(N4CCCC4)nc(N4CCCC4)n3)o2)cc1	i	i	i	i	34*
COc1cccc(C(=O)NNC(=O)Cc2ccc(Cl)cc2)c1	-7*	i	i	i	i
CCOC(=O)CC1C(=O)NCCN1c1nc2ccc(C)cn2c(=O)c1/C=C1\SC(=S)N(CC(C)C)C1=O (stereo not drawn)	i	i	i	i	103*
Cc1ccc(OCC(=O)Nc2cccc(-c3nnc(-c4ccccc4)o3)c2)c(C)c1	i	i	i	i	i
